In ChEMBL document CHEMBL3997850 (ACS Med Chem Lett, 2017):

How the values were obtained:
[1] = target: Cytochrome P450 2D6 (Homo sapiens, UniProt P10635); assay: Inhibition of recombinant human CYP2D6 assessed as decrease in hydroxylation of 7-methoxy-4-methylcoumarin by fluorimetric method; type: ADME; conditions: recombinant enzyme
Procedure, shortened: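 Recombinant human isozymes with substrate at Km concentration: CYP2C9 with 7-methoxy-4-(trifluoromethyl)coumarin, CYP2D6 with 7-methoxy-4-methylcoumarin. Hydroxylation read fluorimetrically, inhibitor 0–25 µM.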

[2] = Half life in cynomolgus monkey at 4 mg/kg, iv by LC/MS/MS analysis; type: ADME, organism-based, Macaca fascicularis; conditions: in vivo
Procedure, shortened: (§1)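 Male cynomolgus monkeys given 4 mg/kg IV (5% DMAC, 40% propylene glycol in saline) or 10 mg/kg orally (0.5% methylcellulose). EDTA plasma collected pre-dose through 24 h. Acetonitrile protein precipitation, then LC/MS/MS quantification, linear 2–10000 nM. PK parameters by standard non-compartmental methods.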

[3] = Volume of distribution at steady state in rat at 5 mg/kg, iv or 5 mg/kg, po by LC/MS/MS analysis; type: ADME, organism-based; conditions: in vivo, read-out: Vdss
Procedure, shortened: (§2)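 Male rats, 5 mg/kg IV in 10% DMAC/saline or 5 mg/kg oral in 0.5% aqueous methylcellulose. Plasma (EDTA) sampled pre-dose to 24 h. Quantified by acetonitrile precipitation and LC/MS/MS (2–10000 nM range, 0.1 mL). Non-compartmental analysis of concentration–time data.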

[4] = system: Canis familiaris; assay: AUC in beagle dog at 5 mg/kg, iv or 10 mg/kg, po by LC/MS/MS analysis; type: ADME, organism-based, Canis lupus familiaris; conditions: in vivo
Procedure, shortened: (§3)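 Male beagle dogs dosed 5 mg/kg IV in 10% DMAC in saline or 10 mg/kg oral in 5% DMAC in 0.5% methylcellulose. EDTA blood taken from pre-dose to 24 h and spun to plasma. Plasma proteins precipitated with acetonitrile, then LC/MS/MS (linear 2–10000 nM, 0.1 mL plasma). Parameters derived by non-compartmental analysis.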

[5] = Half life in beagle dog at 5 mg/kg, iv by LC/MS/MS analysis; type: ADME, organism-based, Canis lupus familiaris; conditions: in vivo; procedure, shortened: as §3
[6] = Volume of distribution at steady state in cynomolgus monkey at 4 mg/kg, iv or 10 mg/kg, po by LC/MS/MS analysis; type: ADME, organism-based, Macaca fascicularis; conditions: in vivo, read-out: Vdss; procedure, shortened: as §1
[7] = system: Rattus norvegicus; assay: AUC in rat at 5 mg/kg, iv or 5 mg/kg, po by LC/MS/MS analysis; type: ADME, organism-based; conditions: in vivo; procedure, shortened: as §2
[8] = target: T1, Nuclear receptor subfamily 1 group I member 2 (Homo sapiens, UniProt O75469); assay: Induction of PXR (unknown origin) expressed in human HepG2 cells after 24 hrs by dual-glo luciferase reporter gene assay; type: ADME, cell-based
T1 sequence (O75469 whole entry): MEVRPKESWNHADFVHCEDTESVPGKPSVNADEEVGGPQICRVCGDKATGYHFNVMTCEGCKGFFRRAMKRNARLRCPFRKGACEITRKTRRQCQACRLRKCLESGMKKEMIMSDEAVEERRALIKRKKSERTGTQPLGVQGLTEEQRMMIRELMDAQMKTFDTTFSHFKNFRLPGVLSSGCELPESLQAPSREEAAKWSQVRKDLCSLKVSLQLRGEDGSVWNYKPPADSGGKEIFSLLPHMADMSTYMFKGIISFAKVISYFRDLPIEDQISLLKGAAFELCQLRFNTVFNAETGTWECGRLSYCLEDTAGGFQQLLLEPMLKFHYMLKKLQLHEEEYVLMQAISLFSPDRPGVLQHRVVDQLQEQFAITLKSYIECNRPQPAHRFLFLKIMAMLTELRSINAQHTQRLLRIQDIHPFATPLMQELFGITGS
Procedure, shortened: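 HepG2 cells transfected with human or rat PXR/CYP3A4 reporter, grown 24 h in phenol-red-free MEM with 2 mM L-glutamine and 10% charcoal-stripped FBS at 37 °C, 5% CO2. Compound added at 10 µM final with 0.6% DMSO for 24 h. Dual-Glo firefly then Renilla luminescence read; firefly/Renilla ratio normalized to control-compound wells as % induction.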

[9] = system: Mus musculus; assay: Toxicity in mouse up to 2000 mg/kg/day after 28 days by clinical pathology test; type: organism-based; conditions: in vivo, 672 h
[10] = system: Mus musculus; assay: Toxicity in mouse assessed as effect on food consumption up to 2000 mg/kg/day after 28 days; type: organism-based; conditions: in vivo, 672 h
[11] = Half life in rat at 5 mg/kg, po by LC/MS/MS analysis; type: ADME, organism-based; conditions: in vivo; procedure, shortened: as §2
[12] = system: Mus musculus; assay: Toxicity in mouse assessed as change in body weight up to 2000 mg/kg/day after 28 days; type: organism-based; conditions: in vivo, 672 h
[13] = target: Cytochrome P450 3A4 (Homo sapiens, UniProt P08684); assay: Inhibition of recombinant human CYP3A4 assessed as decrease in hydroxylation of 7-benzyloxy-4-trifluoromethyl-coumarin by fluorescence assay; type: ADME; conditions: recombinant enzyme
Chain of Cytochrome P450 3A4 (P08684 whole entry): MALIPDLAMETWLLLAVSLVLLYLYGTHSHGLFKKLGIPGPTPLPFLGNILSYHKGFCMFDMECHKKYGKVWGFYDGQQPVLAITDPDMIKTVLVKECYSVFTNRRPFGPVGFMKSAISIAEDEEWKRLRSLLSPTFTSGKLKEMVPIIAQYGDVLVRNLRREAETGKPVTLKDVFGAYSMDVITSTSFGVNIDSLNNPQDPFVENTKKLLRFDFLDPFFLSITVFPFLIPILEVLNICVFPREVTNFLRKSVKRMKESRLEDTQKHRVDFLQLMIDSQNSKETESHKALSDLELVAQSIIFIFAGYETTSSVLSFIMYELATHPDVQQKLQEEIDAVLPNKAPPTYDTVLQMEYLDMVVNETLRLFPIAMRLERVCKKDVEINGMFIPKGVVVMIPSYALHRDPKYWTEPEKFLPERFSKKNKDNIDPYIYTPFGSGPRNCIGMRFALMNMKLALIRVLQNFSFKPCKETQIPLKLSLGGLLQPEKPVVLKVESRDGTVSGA
Procedure, shortened: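 Recombinant human CYP1A2 or CYP3A4 with 7-benzyloxy-4-trifluoromethyl-coumarin at Km concentration; hydroxylation read by fluorescence. Inhibitor tested at 0–25 µM.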

[14] = system: Mus musculus; assay: Toxicity in mouse up to 2000 mg/kg/day after 28 days by histopathology test; type: organism-based; conditions: in vivo, 672 h
[15] = Clearance in beagle dog at 5 mg/kg, iv or 10 mg/kg, po by LC/MS/MS analysis; type: ADME, organism-based, Canis lupus familiaris; conditions: in vivo; procedure, shortened: as §3
[16] = system: Liver; assay: Intrinsic clearance in rat hepatic S9 fraction at 5 uM in presence of UDPGA measured over 30 mins by LC/MS analysis; type: ADME; conditions: s9, 0.5 h
[17] = system: Liver; assay: Intrinsic clearance in rat hepatic S9 fraction at 5 uM in presence of UDPGA/NADPH measured over 30 mins by LC/MS analysis; type: ADME, tissue-based; conditions: s9, 0.5 h
Procedure, shortened: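 Rat hepatic S9 (2 mg/mL protein) with compound 5 µM, 50 mM Tris-HCl pH 7.5, 8 mM MgCl2, 2 mM NADPH, 2 mM UDPGA, 12.7 µM alamethicin, 37 °C. Reaction started with S9. Aliquots taken over 0–30 min, quenched with acetonitrile, analyzed by LC/MS.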

[18] = target: T2, Cytochrome P450 2C8 (Homo sapiens, UniProt P10632); assay: Inhibition of recombinant human CYP2C8 assessed as decrease in conversion of dibenzylfluoresein to fluorescein by fluorimetric method; type: ADME; conditions: recombinant enzyme
T2 sequence (P10632 whole entry): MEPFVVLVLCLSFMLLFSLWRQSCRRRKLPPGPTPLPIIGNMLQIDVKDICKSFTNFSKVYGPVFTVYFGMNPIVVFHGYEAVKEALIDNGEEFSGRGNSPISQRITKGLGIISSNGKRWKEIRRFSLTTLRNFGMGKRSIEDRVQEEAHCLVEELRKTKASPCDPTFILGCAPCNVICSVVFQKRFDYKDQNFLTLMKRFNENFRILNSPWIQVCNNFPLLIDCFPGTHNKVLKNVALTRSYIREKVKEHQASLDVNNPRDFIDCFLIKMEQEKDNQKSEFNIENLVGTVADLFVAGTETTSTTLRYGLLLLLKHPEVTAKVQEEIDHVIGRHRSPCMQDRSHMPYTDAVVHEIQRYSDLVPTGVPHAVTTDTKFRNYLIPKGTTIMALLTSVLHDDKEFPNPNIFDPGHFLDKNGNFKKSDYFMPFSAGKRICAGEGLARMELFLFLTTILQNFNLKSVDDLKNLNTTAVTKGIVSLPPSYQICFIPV
Procedure, shortened: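 Recombinant human CYP2C8; dibenzylfluorescein at Km concentration converted to fluorescein, measured fluorimetrically. Inhibitor range 0–25 µM.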

Chain of Cytochrome P450 2D6 (P10635 whole entry): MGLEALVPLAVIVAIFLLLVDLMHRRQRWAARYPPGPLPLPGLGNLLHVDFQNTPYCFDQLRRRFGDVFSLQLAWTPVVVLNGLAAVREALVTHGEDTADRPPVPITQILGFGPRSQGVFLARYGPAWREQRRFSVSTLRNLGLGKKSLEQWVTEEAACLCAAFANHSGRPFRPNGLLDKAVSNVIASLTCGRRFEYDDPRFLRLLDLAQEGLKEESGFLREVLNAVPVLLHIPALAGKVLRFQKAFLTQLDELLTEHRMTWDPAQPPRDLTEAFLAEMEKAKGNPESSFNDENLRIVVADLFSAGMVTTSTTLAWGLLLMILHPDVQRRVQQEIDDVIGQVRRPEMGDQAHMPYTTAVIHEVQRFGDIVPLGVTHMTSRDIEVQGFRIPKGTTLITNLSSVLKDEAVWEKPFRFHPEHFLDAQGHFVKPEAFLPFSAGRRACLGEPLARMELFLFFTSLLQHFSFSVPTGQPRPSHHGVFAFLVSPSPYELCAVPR

- inhibition (INH) [1]: Not Active
- half-life [2]: 3.3 h
- Vd [3]: 2 L/kg
- AUC [4]: 29 µM·h
- half-life [5]: 3.1 h
- Vd [6]: 1.8 L/kg
- AUC [7]: 1.3 µM·h
- Activity [8]: Not Active
- half-life [11]: 2.2 h
- inhibition (INH) [13]: Not Active
- clearance [15]: 8.33 mL/min/kg
- CLH [16]: 6.7 mL/min/kg
- CLH [17]: 12 mL/min/kg
- inhibition (INH) [18]: Not Active
Structure (SMILES): NS(=O)(=O)NCCNc1nonc1C(=NO)Nc1ccc(F)c(Br)c1 [EPACADOSTAT]
- Activity [9]: Non-Toxic
- Activity [10]: Non-Toxic
- Activity [12]: Non-Toxic
- Activity [14]: Non-Toxic
